Measurements taken from publication PMC4186687 (Molecular Pharmaceutics, 2014).

Assays:
SK-OV-3 cells [1] = assay: Flow cytometry uptake with endocytic inhibitors; assay type: cell-based, human; settings: F′-PEpYLGLD:[W5R4C]–SeNPs 1:10, SK-OV-3, 2 h, 37 °C, n = 3
SK-OV-3 cells [2] = assay: Confocal microscopy on live cells; assay type: cell-based, human; settings: F′-PEpYLGLD 5 μM with or without [W5R4C]–SeNPs 50 μM, SK-OV-3, 2 h, 37 °C
Method in brief: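 SK-OV-3 cells, maintained in EMEM with 10% FBS and 1% penicillin–streptomycin at 37 °C under 5% CO2, were grown overnight on coverslips (1 × 10^5 cells per well). Fluorescein-labelled peptide (5 μM), alone or with peptide-capped selenium nanoparticles (50 μM), was added in opti-MEM for 2 h at 37 °C. Slides were washed and nuclei were DAPI-stained. Fluorescence intensity was compared with probe alone, in triplicate.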

Row | Molecule | effect on uptake of F′-PEpYLGLD loaded [W5R4C]–SeNPs (in words) (SK-OV-3 cells [1]) | other results
1 | CN(C)CCCN1c2ccccc2Sc2ccc(Cl)cc21 [chlorpromazine] | did not significantly decrease | –
2 | [N-]=[N+]=[N-].[Na+] [sodium azide] | did not alter | –
3 | CCN(c1nc(N)c(C(=O)N=C(N)N)nc1Cl)C(C)C [EIA, 5-(N-ethyl-N-isopropyl)-amiloride] | – | inhibition of uptake of F′-PEpYLGLD loaded [W5R4C]–SeNPs (SK-OV-3 cells [1]): 40%
4 | methyl-β-cyclodextrin | did not significantly decrease | –
5 | F′-PEpYLGLD | – | intracellular fluorescence of F′-PEpYLGLD (confocal microscopy) (SK-OV-3 cells [2]): No green fluorescence
6 | C[C@@H]1[C@H](O)[C@@H](C)/C=C/C=C/CC/C=C/C=C/C=C/C=C/C(O[C@H]2O[C@H](C)[C@@H](O)[C@H](N)[C@@H]2O)CC2O[C@](O)(CC(O)C(O)CCC(O)CC(O)CC(O)CC(=O)O[C@H]1C)CC(O)C2C(=O)O (stereo partly shown) [nystatin] | – | inhibition of uptake of F′-PEpYLGLD loaded [W5R4C]–SeNPs (SK-OV-3 cells [1]): 52%
7 | CCN(CC)CCCC(C)Nc1ccnc2cc(Cl)ccc12 (stereo not shown) [chloroquine] | did not significantly decrease | –
